Series [1] concerns Mycobacterium tuberculosis H37Rv. Kind of series: Inhibition of MmpL3 in clinical isolates of drug sensitive Mycobacterium tuberculosis H37Rv after 7 to 14 days by alamar blue assay. Background: Resazurin is reduced to fluorescent resorufin, in cell work by metabolically active cells.
The nature of series [2]: Stability in rat hepatocytes assessed as compound remaining at 1 uM after 2 hrs. Type of series: ADME, cell-based, Hepatocyte. The conditions noted are these: read-out: Stability. An outline of the steps: (§1)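 Hepatocytes from human, mouse, rat or dog incubated with 1 μM starting concentration for 2 h; percent of parent compound remaining.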
The nature of series [3]: Stability in mouse hepatocytes assessed as compound remaining at 1 uM after 2 hrs. Type of series: ADME, cell-based, Hepatocyte. The conditions noted are these: read-out: Stability. Summed up:
as §1

Series [4] in a line: Stability in dog hepatocytes assessed as compound remaining at 1 uM after 2 hrs. The settings on record: read-out: Stability. Type of series: ADME, cell-based, Canis lupus familiaris, Hepatocyte. An outline of the steps:
as §1

Another series concerns the target Cytochrome P450 3A4 (Homo sapiens, UniProt P08684). As to the kind of experiment: Inhibition of CYP3A4 (unknown origin). It is filed as ADME.
Series [5] is described as follows: Permeability across apical to basolateral side in human Caco2 cells. The settings on record: Caco-2, read-out: permeability. Type of series: ADME, cell-based. A general note: Caco-2 cells form a polarised layer with tight junctions and transporters.
The nature of series [6]: Permeability across basolateral to apical side in human Caco2 cells. The settings on record: Caco-2, read-out: permeability. It is filed as ADME, cell-based.
Series [7] concerns the target Voltage-gated inwardly rectifying potassium channel KCNH2 (Homo sapiens, UniProt Q12809). As to the kind of experiment: Inhibition of human ERG.
Series [8] deals with T1, Nuclear receptor subfamily 1 group I member 2 (Homo sapiens, UniProt O75469).
T1 sequence (O75469 whole entry): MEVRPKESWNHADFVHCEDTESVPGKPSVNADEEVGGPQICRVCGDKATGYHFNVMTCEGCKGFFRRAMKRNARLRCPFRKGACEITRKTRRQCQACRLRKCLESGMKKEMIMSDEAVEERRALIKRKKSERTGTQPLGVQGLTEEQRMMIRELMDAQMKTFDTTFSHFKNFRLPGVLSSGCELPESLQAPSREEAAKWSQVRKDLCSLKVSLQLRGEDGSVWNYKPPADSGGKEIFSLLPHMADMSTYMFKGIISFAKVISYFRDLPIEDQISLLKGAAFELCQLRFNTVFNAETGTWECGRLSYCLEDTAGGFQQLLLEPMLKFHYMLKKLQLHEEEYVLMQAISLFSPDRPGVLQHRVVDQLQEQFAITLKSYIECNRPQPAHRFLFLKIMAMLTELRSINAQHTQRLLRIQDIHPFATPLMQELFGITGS
As to the kind of experiment: Transactivation of PXR (unknown origin) assessed as upregulation of CYP3A4 at 0.1 to 1 microg/ml. Type of series: ADME. An outline of the steps: (§2)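 Nuclear receptor reporter-gene induction assay, with reporters coupled to PXR, CAR or AhR. Compound was tested at 0.1–1, 3 and 8 μg/mL. Positive controls were rifampin for PXR, CITCO for CAR and 3-methylcholanthrene for AhR.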

The target in series [9] is T2, Nuclear receptor subfamily 1 group I member 3 (Homo sapiens, UniProt Q14994).
T2 sequence (Q14994 whole entry): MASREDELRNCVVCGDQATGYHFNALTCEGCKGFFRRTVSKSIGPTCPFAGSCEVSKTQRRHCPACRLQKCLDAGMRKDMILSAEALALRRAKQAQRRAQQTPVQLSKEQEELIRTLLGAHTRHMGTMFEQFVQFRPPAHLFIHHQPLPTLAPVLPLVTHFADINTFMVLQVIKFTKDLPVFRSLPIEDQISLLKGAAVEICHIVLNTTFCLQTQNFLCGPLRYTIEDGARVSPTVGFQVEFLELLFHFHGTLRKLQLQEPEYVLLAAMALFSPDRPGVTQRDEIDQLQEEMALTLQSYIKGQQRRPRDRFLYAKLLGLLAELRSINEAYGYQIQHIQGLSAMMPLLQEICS
As to the kind of experiment: Transactivation of CAR (unknown origin) assessed as upregulation of CYP2B6 at 3 to 8 microg/ml. It is filed as ADME. Summed up:
as §2

Series [10] is described as follows: Mutagenicity in Salmonella typhimurium TA1537. It is filed as toxicity. The settings on record: salmonella enterica subsp. enterica serovar typhimurium.
The nature of series [11]: Tmax in BALB/c mouse lung at 100 mg/kg administered via oral gavage after 0.25 to 24 hrs by LC-MS analysis. It is filed as ADME, organism-based. Summed up: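 Female BALB/c mice (20 g) got a single 100 mg/kg oral gavage dose. Three animals were sacrificed per time point at 0, 0.25, 0.5, 1, 2, 4, 8 and 24 h. Cardiac blood was spun at 12 000g, 4 °C for plasma. Lungs were bead-beaten in water and the supernatant taken. Both matrices were quantified by LC-MS/MS with an indole-2-carboxamide internal standard. Parameters came from noncompartmental analysis.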

The nature of series [12]: Cmax in BALB/c mouse lung at 100 mg/kg administered via oral gavage after 0.25 to 24 hrs by LC-MS analysis. It is filed as ADME, organism-based. More on the design: dose 100 mg/kg, route oral. Summed up: (§3)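 Female BALB/c mice (20 g), single oral gavage dose of 100 mg/kg. Cardiac blood and lungs taken at 0, 0.25, 0.5, 1, 2, 4, 8 and 24 h (n = 3 per time point). Plasma separated by centrifugation; lungs bead-beaten in water and supernatant recovered. Drug quantified by LC-MS/MS against an indole-2-carboxamide internal standard. Parameters derived by noncompartmental analysis.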

Series [13] can be described thus: AUMClast in BALB/c mouse plasma at 100 mg/kg administered via oral gavage after 0.25 to 24 hrs by LC-MS analysis. It is filed as ADME, organism-based. The conditions noted are these: in vivo. An outline of the steps: as §3
Series [14] in a line: Mean residence time (last) in BALB/c mouse lung at 100 mg/kg administered via oral gavage by LC-MS analysis. It is filed as ADME, organism-based. Summed up:
as §3

For series [15], the system named is Mycobacterium tuberculosis. Kind of series: Antimycobacterial activity against Mycobacterium tuberculosis H37Rv infected in BALB/c mouse model assessed as reduction in CFU counts in lungs administered daily via oral gavage for 5 days per week measured after 14 to 28 days post dosage relative to control. Type of series: functional, organism-based. An outline of the steps: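 Female BALB/c mice, 4-6 weeks old, aerosol-infected with H37Rv (about 10^3 CFU); five mice taken on day 1 for lung implantation CFU. From day 1, 12.5, 25, 50 or 100 mg/kg in 0.5% carboxymethylcellulose by daily oral gavage, 5 days/week. Ethambutol 100 mg/kg as positive control, untreated infected mice as negative, 5 mice per group. Lung homogenates plated on 7H11 selective agar on days 14 and 28.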

Series [16] relates to Mycobacterium tuberculosis. As to the kind of experiment: Antimycobacterial activity against Mycobacterium tuberculosis H37Rv assessed as growth inhibition at 0.5 times MIC after 7 to 14 days in presence of 0.0313 times MIC of rifampin by alamar blue assay based Bliss synergy model analysis. Type of series: functional. An outline of the steps: (§4)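 Checkerboard of 2-fold dilutions, 4.0 to 0.0313 × MIC of each drug combined with rifampin. M. tuberculosis H37Rv at 1 × 10^4 CFU per well in 200 μL. Single-drug, blank and full-growth controls included. alamarBlue read-out, percent inhibition calculated. Bliss independence applied to wells below 1 × MIC; Δfaxy > 0 taken as synergy, < 0 as antagonism.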

Series [17] has as its system Mycobacterium tuberculosis. As to the kind of experiment: Antimycobacterial activity against Mycobacterium tuberculosis H37Rv assessed as growth inhibition at 0.25 times MIC after 7 to 14 days in presence of 0.25 times MIC of rifampin by alamar blue assay based by Bliss synergy model analysis. Type of series: functional. Summed up:
as §4

The test system of series [18] is Mycobacterium tuberculosis. Kind of series: Antimycobacterial activity against Mycobacterium tuberculosis H37Rv infected in BALB/c mouse model assessed as bacterial growth inhibition in lungs at 100 mg/kg administered daily via oral gavage for 5 days per week measured after 28 days post dosage co-treated with 10 mg/kg of rifampin by Bliss synergy model based analysis. Type of series: functional, organism-based. Summed up: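 Female BALB/c mice, 4-6 weeks old, aerosol-infected with H37Rv, day 1 implantation 3.4-log CFU per lung. Treatment from day 14: 100 mg/kg plus rifampin 10 mg/kg by oral gavage, doses at least 1 h apart, daily 5 days/week. Single-drug arms and untreated infected controls included, four mice per group. Lung CFU counted at day 28 of treatment on 7H11 selective agar.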

Data on one molecule can be found in ChEMBL document CHEMBL4477209, “Indole-2-carboxamide-based MmpL3 Inhibitors Show Exceptional Antitubercular Activity in an Animal Model of Tuberculosis Infection” (J Med Chem, 2016).

≈ marks a conversion by molar mass, not a printed value. Calls of active or inactive are those of the source. No cut-off for these calls is given here.

Sequence of Voltage-gated inwardly rectifying potassium channel KCNH2 (Q12809 whole entry): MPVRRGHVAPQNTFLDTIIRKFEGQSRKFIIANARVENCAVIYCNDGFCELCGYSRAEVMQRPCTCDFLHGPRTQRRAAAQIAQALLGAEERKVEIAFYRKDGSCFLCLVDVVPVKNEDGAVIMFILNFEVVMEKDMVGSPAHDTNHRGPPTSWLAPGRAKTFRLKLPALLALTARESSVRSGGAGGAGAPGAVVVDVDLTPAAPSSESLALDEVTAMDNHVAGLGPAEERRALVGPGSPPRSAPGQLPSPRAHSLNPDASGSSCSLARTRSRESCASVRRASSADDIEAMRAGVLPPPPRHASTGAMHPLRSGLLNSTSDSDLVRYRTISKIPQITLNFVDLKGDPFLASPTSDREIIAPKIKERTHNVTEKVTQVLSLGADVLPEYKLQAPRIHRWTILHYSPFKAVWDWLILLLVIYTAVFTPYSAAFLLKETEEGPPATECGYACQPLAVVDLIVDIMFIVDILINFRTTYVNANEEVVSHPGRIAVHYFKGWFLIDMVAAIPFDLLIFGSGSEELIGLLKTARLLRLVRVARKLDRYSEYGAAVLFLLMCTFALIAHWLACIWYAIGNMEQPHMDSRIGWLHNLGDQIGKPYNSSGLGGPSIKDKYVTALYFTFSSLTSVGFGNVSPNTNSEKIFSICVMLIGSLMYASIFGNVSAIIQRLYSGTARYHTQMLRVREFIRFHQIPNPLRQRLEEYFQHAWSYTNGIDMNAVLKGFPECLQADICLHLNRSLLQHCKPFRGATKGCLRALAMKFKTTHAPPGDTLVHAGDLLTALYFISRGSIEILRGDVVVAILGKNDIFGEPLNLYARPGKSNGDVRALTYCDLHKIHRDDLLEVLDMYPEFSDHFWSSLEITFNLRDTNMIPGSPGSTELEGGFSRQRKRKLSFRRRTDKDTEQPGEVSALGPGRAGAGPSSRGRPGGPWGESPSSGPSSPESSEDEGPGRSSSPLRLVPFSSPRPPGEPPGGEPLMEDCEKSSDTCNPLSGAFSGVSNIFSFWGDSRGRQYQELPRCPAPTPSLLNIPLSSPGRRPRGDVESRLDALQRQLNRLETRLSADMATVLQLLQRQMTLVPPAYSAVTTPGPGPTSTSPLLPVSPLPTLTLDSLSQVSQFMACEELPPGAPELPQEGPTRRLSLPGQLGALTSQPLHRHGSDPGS
Sequence of Cytochrome P450 3A4 (P08684 whole entry): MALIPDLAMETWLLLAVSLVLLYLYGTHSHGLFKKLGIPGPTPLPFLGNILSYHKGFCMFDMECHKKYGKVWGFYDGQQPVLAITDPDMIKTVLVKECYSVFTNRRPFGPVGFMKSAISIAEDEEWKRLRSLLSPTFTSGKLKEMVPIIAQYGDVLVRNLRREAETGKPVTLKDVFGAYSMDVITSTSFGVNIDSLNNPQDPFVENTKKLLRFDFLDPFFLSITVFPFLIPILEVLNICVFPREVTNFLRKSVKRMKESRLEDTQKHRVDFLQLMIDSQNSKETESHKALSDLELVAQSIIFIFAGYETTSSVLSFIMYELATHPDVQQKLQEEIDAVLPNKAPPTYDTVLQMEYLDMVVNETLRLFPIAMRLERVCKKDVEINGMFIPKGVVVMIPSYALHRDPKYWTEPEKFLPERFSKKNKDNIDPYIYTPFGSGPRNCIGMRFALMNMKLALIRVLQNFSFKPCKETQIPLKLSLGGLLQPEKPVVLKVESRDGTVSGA

What is called IC50 is the concentration that inhibits the measured activity by half. Broadly, the Tmax is the time at which the peak concentration occurs. A word on the Cmax: it is the peak of the concentration-time curve. Usually MRT last stands for the average time that molecules of a dose stay in the body. In turn, `C[C@@H]1[C@H]2C[C@@H](C[C@H]1NC(=O)c1cc3c(F)cc(F)cc3[nH]1)C2(C)C` gave an MIC90 in series [1] of 0.012 µM (≈ 3.99 ng/mL). The remaining at 2 h, 1 µM in [2] worked out at 0.7%; in series [3], 15%; in [4] it was 18%. In addition, the “inhibition (INH)” value against Cytochrome P450 3A4 is reported as -6.7%. In [5], the Papp A→B amounted to 0.19 ×10⁻⁶ cm/s. In [6], the Papp B→A worked out at 0.25 ×10⁻⁶ cm/s. In series [7], this molecule displayed an IC50 of more than 30 µM. Besides, the Activity result is “Not Active” in series [8], “Active” in series [9], “Non-Toxic” in [10] and “Dose-dependent effect” in series [15]. Besides, the Tmax in [11] was determined as 4 h. The molecule further yielded a Cmax in series [12] of 3500 ng/g. In series [13], this molecule returned an AUMClast of 137 hr.hr.ug/ml. In [14], this molecule registered an MRT last of 8.49 h. Also, the “growth inhibition (GI)” value is 99.2% in [16] and 99.4% in [17]. Besides, the result in series [18] was Active.
